Data reported in ChEMBL document CHEMBL1127424, “7-azetidinylquinolones as antibacterial agents. 2. Synthesis and biological activity of 7-(2,3-disubstituted-1-azetidinyl)-4-oxoquinoline- and -1,8-naphthyridine-3-carboxylic acids. Properties and structure-activity relationships of quinolones with an azetidine moiety” (J Med Chem, 1994).
Converted amounts (≈) assume the structure as drawn.

Experiments:
[1] = Measured ionization constant (pKa); assay type: physicochemical; details: read-out: pKa1
Method in brief: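 Spectrophotometric titration at 20 ± 1 °C, 0.1 M ionic strength, pH varied with H2SO4 or NaOH made up in the compound stock. Absorbance followed at compound-specific wavelengths chosen from 200–400 nm scans. pKa1 and pKa2 taken as the inflection points of the two-step absorbance vs pH curve.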

[2] = HPLC capacity factor (k'); assay type: ADME
Method in brief: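 Ion-pair reversed-phase HPLC on ODS-2 (10 μm) at 45 °C. Mobile phase: 10 mM sodium heptanesulfonate plus 50 mM KH2PO4 (pH 3.5)–methanol 45:55, 1 mL/min. Samples at 100 μg/mL in DMF, injected in duplicate, UV 280 nm. k' = (tR − t0)/t0.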

Staphylococcus aureus = test: In vitro minimum inhibitory concentration for Staphylococcus aureus ATCC 25178; assay type: functional
Method in brief: (§1)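 Serial 2-fold agar dilution in Mueller Hinton medium, run alongside a reference quinolone. Inoculum adjusted to 10⁸ cfu/mL; compound range 0.007–16 μg/mL.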

Klebsiella pneumoniae = test: In vitro minimum inhibitory concentration to inhibit Klebsiella pneumoniae ATCC 10031; assay type: functional; method in brief: as §1
Bacillus cereus = test: In vitro minimum inhibitory concentration for Bacillus cereus ATCC 11778; assay type: functional; method in brief: as §1
Enterococcus faecalis = test: In vitro minimum inhibitory concentration for Streptococcus faecalis ATCC 10541; assay type: functional; method in brief: as §1
Bacillus subtilis = test: In vitro minimum inhibitory concentration for Bacillus subtilis ATCC 6633; assay type: functional; method in brief: as §1
Enterobacter cloacae = test: In vitro minimum inhibitory concentration for Enterobacter cloacae ATCC 23355; assay type: functional
[3] = AUC (0-4 hr) ug/ml/h; assay type: ADME, cell-free; parameters: time < 4 hr; concentration or dose not given beside the values; details: plasma
Method in brief: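 Mice dosed once orally at 50 mg/kg; blood taken from groups of six mice at 0.5, 1, 2 and 4 h. Serum drug assayed by disk agar diffusion bioassay (Bacillus subtilis ATCC 6633 on Seed Agar, 37 °C, 18 h), giving total activity.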

[4] = Solubility (buffer pH 7.4); assay type: physicochemical; details: read-out: S
Method in brief: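 Excess solid shaken in 0.05 M phosphate buffer pH 7.4 for 24 h at 25 °C. Suspension filtered through 0.22 μm, discarding the first portion. Filtrate diluted in 0.1 N HCl or 0.1 N NaOH and read by UV at the compound's absorbance maximum.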

[5] = tested on: Staphylococcus epidermidis; test: In vitro minimum inhibitory concentration for Staphylococcus epidermidis ATCC 155-1; assay type: functional; method in brief: as §1
Morganella morganii = test: In vitro minimum inhibitory concentration for Morganella morganii ATCC 8019; assay type: functional; method in brief: as §1
Escherichia coli = test: In vitro minimum inhibitory concentration for Escherichia coli ATCC 10799; assay type: functional; method in brief: as §1
Proteus vulgaris = test: In vitro minimum inhibitory concentration for Proteus vulgaris ATCC 8427; assay type: functional; method in brief: as §1
Pseudomonas aeruginosa = test: In vitro minimum inhibitory concentration for Pseudomonas aeruginosa ATCC 10145; assay type: functional; method in brief: as §1
Mus musculus [6] = test: Evaluation of efficacy on systemic infections Staphylococcus aureus HS-93, after oral administration in mice; assay type: functional
Method in brief: (§2)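 Single oral dose given immediately after infection, one of four doses per group, chosen from in vitro activity. Survival scored after one week. ED50 (total mg/kg protecting 50%) interpolated from survival rates.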

Mus musculus [7] = test: Evaluation of efficacy on systemic infections Pseudomonas aeruginosa HS-116, after oral administration in mice; assay type: functional; method in brief: as §2
Mus musculus [8] = test: Evaluation of efficacy on systemic infections Escherichia coli HM-42, after oral administration in mice; assay type: functional; method in brief: as §2

SMILES | pKa [1] | Log k' [2] | MIC (Staphylococcus aureus) [µg/mL] | MIC (Klebsiella pneumoniae) [µg/mL] | MIC (Bacillus cereus) [µg/mL] | MIC (Enterococcus faecalis) [µg/mL] | MIC (Bacillus subtilis) [µg/mL] | MIC (Enterobacter cloacae) [µg/mL] | AUC [3] [ng·h/mL] | solubility [4] [µg/mL] | MIC [5] [µg/mL] | MIC (Morganella morganii) [µg/mL] | MIC (Escherichia coli) [µg/mL] | MIC (Proteus vulgaris) [µg/mL] | MIC (Pseudomonas aeruginosa) [µg/mL] | ED50 (Mus musculus [6]) [mg/kg] | ED50 (Mus musculus [7]) [mg/kg] | ED50 (Mus musculus [8]) [mg/kg]
C[C@H]1[C@H](N)CN1c1c(F)cc2c(=O)c3c(=O)[nH]sc3n(C3CC3)c2c1F |  | 0.1134 | 0.12 (≈ 0.317 µM) | 0.03 (≈ 0.0793 µM) | 0.06 (≈ 0.159 µM) | 0.25 (≈ 0.661 µM) | 0.06 (≈ 0.159 µM) | 0.03 (≈ 0.0793 µM) |  |  | 0.12 (≈ 0.317 µM) | 0.06 (≈ 0.159 µM) | 0.12 (≈ 0.317 µM) | 0.12 (≈ 0.317 µM) | 1 (≈ 2.64 µM) |  |  | 
C[C@H]1[C@H](N)CN1c1cc2c(cc1F)c(=O)c1c(=O)[nH]sc1n2C1CC1 |  | 0.065 | 0.06 (≈ 0.166 µM) | 0.015 (≈ 0.0416 µM) | 0.06 (≈ 0.166 µM) | 0.25 (≈ 0.694 µM) | 0.015 (≈ 0.0416 µM) | 0.015 (≈ 0.0416 µM) | 16200 |  | 0.03 (≈ 0.0832 µM) | 0.03 (≈ 0.0832 µM) | 0.03 (≈ 0.0832 µM) | 0.12 (≈ 0.333 µM) | 0.25 (≈ 0.694 µM) |  |  | 
CCn1cc(C(=O)O)c(=O)c2cc(F)c(N3C[C@@H](N)[C@@H]3C)nc21 |  | -0.1061 | 0.5 (≈ 1.56 µM) | 0.12 (≈ 0.375 µM) | 0.5 (≈ 1.56 µM) | 2 (≈ 6.24 µM) | 0.12 (≈ 0.375 µM) | 0.12 (≈ 0.375 µM) |  |  | 0.5 (≈ 1.56 µM) | 0.25 (≈ 0.78 µM) | 0.25 (≈ 0.78 µM) | 0.5 (≈ 1.56 µM) | 2 (≈ 6.24 µM) |  |  | 
C[C@H]1[C@H](N)CN1c1cc2c(cc1F)c(=O)c(C(=O)O)cn2C(C)(C)C |  | 0.1399 | 0.25 (≈ 0.72 µM) | 0.015 (≈ 0.0432 µM) | 0.25 (≈ 0.72 µM) | 0.5 (≈ 1.44 µM) | 0.06 (≈ 0.173 µM) | 0.12 (≈ 0.345 µM) |  |  | 0.25 (≈ 0.72 µM) | 0.25 (≈ 0.72 µM) | 0.25 (≈ 0.72 µM) | 0.25 (≈ 0.72 µM) | 2 (≈ 5.76 µM) |  |  | 
C[C@H]1[C@H](N)CN1c1c(F)cc2c(=O)c(C(=O)O)cn(-c3ccc(F)cc3)c2c1Cl |  | 0.2581 | 0.03 (≈ 0.0715 µM) | 0.03 (≈ 0.0715 µM) | 0.03 (≈ 0.0715 µM) | 0.25 (≈ 0.596 µM) | 0.03 (≈ 0.0715 µM) | 0.06 (≈ 0.143 µM) |  |  | 0.06 (≈ 0.143 µM) | 0.06 (≈ 0.143 µM) | 0.06 (≈ 0.143 µM) | 0.25 (≈ 0.596 µM) | 0.25 (≈ 0.596 µM) | 1.3 | 37.9 | 3.6
C[C@H]1[C@H](N)CN1c1nc2c(cc1F)c(=O)c(C(=O)O)cn2C(C)(C)C |  | 0.1644 | 0.12 (≈ 0.344 µM) | 0.015 (≈ 0.0431 µM) | 0.12 (≈ 0.344 µM) | 1 (≈ 2.87 µM) | 0.015 (≈ 0.0431 µM) | 0.06 (≈ 0.172 µM) | 16500 |  | 0.12 (≈ 0.344 µM) | 0.12 (≈ 0.344 µM) | 0.06 (≈ 0.172 µM) | 0.25 (≈ 0.718 µM) | 2 (≈ 5.74 µM) |  |  | 

More lines, main results first:

pKa [1] | Log k' [2] | MIC (Staphylococcus aureus) [µg/mL] | MIC (Klebsiella pneumoniae) [µg/mL] | MIC (Bacillus cereus) [µg/mL] | MIC (Enterococcus faecalis) [µg/mL] | MIC (Bacillus subtilis) [µg/mL] | MIC (Enterobacter cloacae) [µg/mL] | AUC [3] [ng·h/mL] | solubility [4] [µg/mL] | MIC [5] [µg/mL] | MIC (Morganella morganii) [µg/mL] | MIC (Escherichia coli) [µg/mL] | MIC (Proteus vulgaris) [µg/mL] | MIC (Pseudomonas aeruginosa) [µg/mL] | SMILES | ED50 (Mus musculus [6]) [mg/kg] | ED50 (Mus musculus [7]) [mg/kg] | ED50 (Mus musculus [8]) [mg/kg]
6.46 |  |  |  |  |  |  |  |  |  |  |  |  |  |  | CC[N+](C)(C)C1CN(c2cc3c(cc2F)c(=O)c(C(=O)O)cn3C2CC2)C1 |  |  | 
 | 0.1421 | 0.25 (≈ 0.724 µM) | 0.03 (≈ 0.0869 µM) | 0.25 (≈ 0.724 µM) | 2 (≈ 5.79 µM) | 0.015 (≈ 0.0434 µM) | 0.015 (≈ 0.0434 µM) | 3800 | 1.3 (≈ 3.76 µM) | 0.12 (≈ 0.347 µM) | 0.06 (≈ 0.174 µM) | 0.06 (≈ 0.174 µM) | 0.25 (≈ 0.724 µM) | 2 (≈ 5.79 µM) | C[C@H]1N(c2cc3c(cc2F)c(=O)c(C(=O)O)cn3C2CC2)C[C@]1(C)N |  |  | 
 | 0.0166 | 0.12 (≈ 0.323 µM) | 0.03 (≈ 0.0807 µM) | 0.25 (≈ 0.672 µM) | 0.5 (≈ 1.34 µM) | 0.06 (≈ 0.161 µM) | 0.03 (≈ 0.0807 µM) |  |  | 0.12 (≈ 0.323 µM) | 0.03 (≈ 0.0807 µM) | 0.03 (≈ 0.0807 µM) | 0.25 (≈ 0.672 µM) | 1 (≈ 2.69 µM) | C[C@H]1[C@H](N)CN1c1c(F)cc2c(=O)c(C(=O)O)cn(CCF)c2c1Cl |  |  | 
 | 0.025 | 0.25 (≈ 0.639 µM) | 0.06 (≈ 0.153 µM) | 0.25 (≈ 0.639 µM) | 2 (≈ 5.11 µM) | 0.12 (≈ 0.307 µM) | 1 (≈ 2.55 µM) | 11800 |  | 0.25 (≈ 0.639 µM) | 0.5 (≈ 1.28 µM) | 0.25 (≈ 0.639 µM) | 0.5 (≈ 1.28 µM) | 4 (≈ 10.2 µM) | CCNC[C@H]1CN(c2c(F)cc3c(=O)c(C(=O)O)cn(C4CC4)c3c2F)[C@@H]1C | 37.5 | 61 | 4.7
6.03 |  |  |  |  |  |  |  |  |  |  |  |  |  |  | CC1([N+](C)(C)C)CN(c2c(F)cc3c(=O)c(C(=O)O)cn(C4CC4)c3c2F)C1 |  |  | 
 | -0.1195 | 1 (≈ 2.86 µM) | 0.25 (≈ 0.716 µM) | 1 (≈ 2.86 µM) | 8 (≈ 22.9 µM) | 0.25 (≈ 0.716 µM) | 0.25 (≈ 0.716 µM) |  |  | 0.5 (≈ 1.43 µM) | 0.25 (≈ 0.716 µM) | 0.5 (≈ 1.43 µM) | 1 (≈ 2.86 µM) | 2 (≈ 5.72 µM) | C[C@H]1[C@H](N)CN1c1c(F)cc2c(=O)c(C(=O)O)cn3c2c1SCC3 |  |  | 
